High-throughput results deposited in PubChem BioAssay by several laboratories.
PABP1 MLLE inh: blocks PAM2 peptide binding to the PABP1 MLLE domain; inhibition, % at 20 µM; hit rate 0.36% among 360,000; P11940; AID 588489; GST-MLLE / FITC-PAM2 fluorescence polarization; in the data active means inhibition above about 35%, passing the limit was not always enough
HCV NS3 hel inh: inhibitors of Hepatitis C virus NS3 helicase; NS3 helicase DNA unwinding, Cy5 molecular beacon fluorescence; inhibition, % at 10.9 µM; hit rate 0.56% among 290,000; AID 1800;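 active means inhibition above the mean of all tested compounds plus 3 SD, set per campaign, cut at about 35% in these data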
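Test system: hepatitis C virus NS3 helicase domain fragment enzyme. Also added: annealed dual-labelled DNA beacon duplex, ATP-started. Timing: 60 min unwinding reaction at 25 °C after ATP addition. Technique: Cy5 fluorescence. Measure: % inhibition of unwinding.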
DNA FID counter: displaces DNA intercalator in HCV helicase counter-screen; hit rate 0.17% among 290,000; AID 1845; inhibition, % at 7.9 µM; DNA fluorescent intercalator displacement, fluorescence; in the data active means inhibition above about 37%;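 further: higher means more ethidium bromide displaced from hairpin DNA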
eIF4H FP inh: inhibitors of RNA binding by human eIF4H; Q15056; eIF4H fluorescence polarization binding assay; inhibition, % at 35 µM; hit rate 0.94% among 290,000; AID 2012;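 further: calls also rest on retests at 20 µM and on dose response follow-up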
HCV core dimer: HCV core protein dimerization inhibition | hit rate 0.33% among 300,000 | AID 1899 | TR-FRET GST/Flag-core106 dimerization, 1536-well | inhibition, % at 5 µM;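 active means inhibition above the mean of all tested compounds plus 3 SD, set per screening campaign, cut at about 45% in these data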
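Material: Tagged HCV core106 pair (GST and Flag) | Amount: GST-core106 13.5 nM, Flag-core106 17 nM | Medium: KF-containing HEPES buffer, pH 7.45, DTT, CHAPS, BSA | Reagent: Eu donor and XL665 acceptor anti-tag antibodies | Schedule: 4 h at 22.5 °C | Technique: Time-resolved FRET, ex 340 nm, em 617 and 671 nm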
PABP polyA inh: PABP-poly(A) binding inhibition; P11940; PABP-poly(A) RNA binding, fluorescence polarization; inhibition, % at 35 µM; hit rate 1% among 290,000; AID 2014;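 further: calls also rest on retests at 20 µM and on dose response follow-up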
Numbers stand for hits; n = inactive; u = inconclusive; x = no result shown; + = active, no number. Shown are actives, neighbours in structure and some others; about 2% of the full set was active somewhere. Unless noted, how the calls were made is not given here.

SMILES | PABP1 MLLE inh | HCV NS3 hel inh | DNA FID counter | eIF4H FP inh | HCV core dimer | PABP polyA inh
CC(C)c1nc(SCC(=O)c2ccc(F)cc2)c2ccccc2n1 | 37 | n | n | n | n | n
Cc1c(C(=O)NCc2cccs2)sc(=O)n1Cc1ccc(S(C)(=O)=O)cc1 | n | x | x | x | x | x
FC(F)(F)c1ccc(Cl)c(-n2c(-c3cc(-c4ccco4)[nH]n3)n[nH]c2=S)c1 | n | n | n | u | n | 32.6
O=C(NC(=S)Nc1ccccc1)c1csnn1 | 37 | n | n | n | n | n
Cc1ccnc(NC(=O)C(Cc2ccccc2)NC(=O)c2ccccc2)c1 (centres undefined) | n | x | x | x | x | x
Cn1ccc2c(N3CCCCCCC3)cc3c(c21)C1CCC3O1 (centres undefined) | n | x | x | x | x | x
O=C1C(Cl)=C(Nc2ccccc2)C(=O)c2ccccc21 | n | n | n | n | n | n
COc1ccc(NC(=O)CSC2=C(C#N)C(c3ccco3)C(C(=O)Nc3nc4ccccc4s3)=C(C)N2)cc1 (centres undefined) | n | n | n | x | 48 | x
O=C(CSc1nnc(NC(=O)c2ccccc2Cl)s1)Nc1ccc2c(c1)oc1ccccc12 | x | n | n | n | 49 | n
Cc1cc(C)c2[nH]c(C(=O)Nc3ccc(F)cc3Br)cc2c1 | n | n | n | n | n | n
CN(C)Cc1cc(OCc2ccccc2)cc(CN(C)C)c1O | n | x | x | x | x | x
Cc1ccc(S(=O)(=O)N2CC3(O)CN(C(=O)OC(C)C)N(C(=O)OC(C)C)CC3(OC(=O)NCc3ccccc3F)C2)cc1 (centres undefined) | n | x | x | x | x | x
O=C(/C=C/c1ccco1)Nc1ccccc1C(=O)Nc1cccc(C(=O)O)c1 | n | n | n | u | n | 36
Nc1ccc(/C=C/C(=O)c2ccco2)cc1 | n | n | n | 54 | n | 5.4
CCN(CC)CCn1c(SCC(=O)NCc2ccccc2)nc2c(sc3ccccc32)c1=O | n | n | n | 4.5 | n | 52
COc1cccc(NC(=O)c2ccccc2NS(C)(=O)=O)c1 | n | n | 94 | n | n | n
NC(=S)N=Nc1c(O)n(CCCl)c2ccc(Br)cc12 | n | n | n | n | n | n
O=C(CSC1=NC2(CCCCC2)N=C1c1ccccc1)Nc1ccc2c(c1)OCCO2 | 46 | n | n | u | n | u
COc1ccc(CN2C[C@]3(CO)O[C@@H](CO)C[C@@H]3S2(=O)=O)cc1 | n | x | x | x | x | x
CCc1ccc(NC(=O)C(=O)N/N=C(\C)CC(=O)Nc2ccccn2)cc1 | n | n | n | n | n | 12
N#CC1=C2SCN(c3ccc(F)cc3)CN2C(=O)CC1c1cccc(F)c1 (centres undefined) | n | n | n | 43 | n | n
Cc1ccc2c(c1)c1ccc3c(c1n2C)C(=O)C=CC3=O | 42 | n | n | n | x | n
CCCNC(=O)C1(C)CCCN(Cc2ccc(-c3ccccc3)cc2)C1 (centres undefined) | n | x | x | x | x | x
Cc1nc2ccc(C(=O)N(C)Cc3ccco3)cn2c1N(C)C(=O)CCc1ccccc1 | n | x | x | x | x | x
Cc1ccc([N+](=O)[O-])cc1Nc1nc(N2CCCC2)nc(N2CCCC2)n1 | n | n | n | n | n | n
SMILES | PABP1 MLLE inh | HCV NS3 hel inh | DNA FID counter | eIF4H FP inh | HCV core dimer | PABP polyA inh
CN(C)CCNCCCNc1c2ccccc2nc2cccc([N+](=O)[O-])c12 | 52 | x | x | x | x | x
COc1ccccc1OCC(=O)NCCNC(=O)COc1ccccc1OC | 40 | n | n | n | n | n
CCOC(=O)/C(C#N)=C/c1ccc(N2CCN(C)CC2)cc1 | n | n | n | + | n | n
CC1C(=O)N2CCCc3cc(S(=O)(=O)N(C)CCC#N)cc1c32 (centres undefined) | n | n | n | n | n | n
O=C(CCc1nc2ccccc2c(=O)[nH]1)N1CCN(S(=O)(=O)c2ccc(F)cc2)CC1 | n | x | x | x | x | x
Cc1cc(C)c(NS(=O)(=O)c2ccc3c(c2)oc(=O)n3C)c(C)c1 | n | x | x | x | x | x
COC(=O)c1c(NC(=O)CCCC(=O)O)sc(C)c1C | n | n | n | n | n | n
Cc1cc(C(=O)O)ccc1-c1ccc(/C=C2\NC(=O)N(Cc3ccccc3Cl)C2=O)o1 | n | n | n | n | n | n
CN(CC(=O)Nc1cccc(F)c1)C(=O)c1ccccc1OCCOc1ccccc1 | n | x | x | x | n | x
COc1ccc(OC)c2c1C(=O)C(Cl)=C(Cl)C2=O | 58 | n | n | n | n | n
COC(=O)c1c(NC(C)=O)sc2c1CCCC2 | n | n | n | n | n | n
NC(=O)c1ccccc1NC(=O)C(c1ccccc1)c1ccccc1 | n | x | x | x | n | x
O=C1c2ccccc2C(=O)N1CC1=CCS(=O)(=O)C1 | 39.1 | n | n | n | n | n
O=C(c1oc2ccccc2c1CSCc1ccccc1)N1CCN(c2ncccn2)CC1 | 68.7 | n | n | n | n | n
CC(C)(C)c1cc(C(=O)NNc2cc(C(F)(F)F)ccc2Cl)n(Cc2ccccc2)n1 | n | n | n | 52 | n | n
O=c1c(/C=N/OCc2ccc(Cl)cc2Cl)c[nH]n1-c1cccc(Cl)n1 | n | n | n | 25 | n | n
NC(=O)c1ccsc1NC(=O)CSc1nc2ccccc2c(=O)n1CCCO | 51 | n | n | n | n | n
CCSc1ccc(/C(N)=N/OC(=O)c2cccs2)cn1 | n | n | n | n | n | n
O=[N+]([O-])c1cccc(C2Nc3cccc4cccc(c34)N2)c1 | n | n | n | n | n | n
CC1(C(=O)NS(=O)(=O)c2ccc(C#N)cc2)CCN1C(=O)C1(c2ccccc2)CCCC1 (centres undefined) | n | x | x | x | x | x
CC1(C(=O)NC(=S)N(CCC#N)c2ccccc2)CC1(Cl)Cl (centres undefined) | 47 | n | n | n | n | n
CC(=O)Nc1ccc(C(=O)N2CCCC(c3cc(C(=O)Nc4ccccc4)no3)C2)cc1 (centres undefined) | n | x | x | x | x | x
C=CCOC(=O)C1=C(C)NC(SCC(=O)Nc2nccs2)=C(C#N)C1c1cccs1 (centres undefined) | n | n | n | n | 49 | n
O=C(C1=NN(c2ccccc2)C2C(=O)N(c3cccc(Cl)c3)C(=O)C12)c1ccccc1 (centres undefined) | n | n | n | u | n | 0.3
Cc1ccc(C)c(NC(=O)CN2C(=O)COc3ccc(S(=O)(=O)N4CCCC4)cc32)c1 | n | n | n | n | n | n
SMILES | PABP1 MLLE inh | HCV NS3 hel inh | DNA FID counter | eIF4H FP inh | HCV core dimer | PABP polyA inh
CCCCCCCCCCOC(=O)Cn1c(COc2ccccc2OC)[n+](C)c2ccccc21 | n | n | 46 | n | n | n
Cn1cccc1/C=C1\SC(=S)N(NC(=O)c2ccccc2O)C1=O | n | n | n | 81.6 | n | 61.8
CCn1nccc1NC(=O)c1csc([C@H]2C[C@H](O)[C@@H](CO)O2)n1 | n | x | x | x | x | x
COc1ccc(C(CNC(=O)/C=C/c2c(Cl)nc3ccccn23)N(C)C)cc1 (centres undefined) | n | n | n | 7.6 | n | 66
COCCCNc1nc(N)c([N+](=O)[O-])c(Nc2cc(OC)ccc2OC)n1 | n | n | n | n | n | n
COc1ccccc1CNC(=O)c1cc(C(=O)CC(C)C)c[nH]1 | n | n | n | n | n | n
